Screening data: PubChem, several laboratories
m-calpain inh: inhibitors of pig calpain II | purified calpain II, fluorogenic peptide substrate, 30 min | 0.37% of 220,000 active | inhibition, % at 16 µM;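 active = inhibition above about 50%, limit read from the data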
ROMK mod: modulates human ROMK potassium channel activity | P48048 | Tet-inducible ROMK, thallium flux fluorescence; actives lie on both sides | B-score at 10 µM | 2% of 130,000 active | AID 1918;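 active = signal ratio slope over the read window, or its plate-corrected B-score, at least 3 SD from the plate mean, either direction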;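 also: B-score of the F/F0 ratio slope over 7 to 12 s after thallium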
KCC2 mod: modulates chloride dependent transport by human KCC2; Q9H2X9; KCC2 cells, thallium flux FluoZin-2 fluorescence; B-score of Tl+ flux slope (higher = more flux/activation; lower = inhibition) at 10 µM; 2.2% of 190,000 active;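 active = thallium flux slope and its plate-corrected score both differing from the plate sample mean at a set confidence after two filtering rounds, in either direction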;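 also: slope of fluorescence scaled to starting intensity during 10 to 20 s after thallium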
PKD1 kinase inh: inhibitors of human PKD1 kinase. Q15139. PKD1 kinase fluorescence polarization assay. inhibition, % (test concentration not listed). 0.056% of 200,000 active; in the data active = inhibition above about 50%
Target sequence (Q15139 whole entry, looked up): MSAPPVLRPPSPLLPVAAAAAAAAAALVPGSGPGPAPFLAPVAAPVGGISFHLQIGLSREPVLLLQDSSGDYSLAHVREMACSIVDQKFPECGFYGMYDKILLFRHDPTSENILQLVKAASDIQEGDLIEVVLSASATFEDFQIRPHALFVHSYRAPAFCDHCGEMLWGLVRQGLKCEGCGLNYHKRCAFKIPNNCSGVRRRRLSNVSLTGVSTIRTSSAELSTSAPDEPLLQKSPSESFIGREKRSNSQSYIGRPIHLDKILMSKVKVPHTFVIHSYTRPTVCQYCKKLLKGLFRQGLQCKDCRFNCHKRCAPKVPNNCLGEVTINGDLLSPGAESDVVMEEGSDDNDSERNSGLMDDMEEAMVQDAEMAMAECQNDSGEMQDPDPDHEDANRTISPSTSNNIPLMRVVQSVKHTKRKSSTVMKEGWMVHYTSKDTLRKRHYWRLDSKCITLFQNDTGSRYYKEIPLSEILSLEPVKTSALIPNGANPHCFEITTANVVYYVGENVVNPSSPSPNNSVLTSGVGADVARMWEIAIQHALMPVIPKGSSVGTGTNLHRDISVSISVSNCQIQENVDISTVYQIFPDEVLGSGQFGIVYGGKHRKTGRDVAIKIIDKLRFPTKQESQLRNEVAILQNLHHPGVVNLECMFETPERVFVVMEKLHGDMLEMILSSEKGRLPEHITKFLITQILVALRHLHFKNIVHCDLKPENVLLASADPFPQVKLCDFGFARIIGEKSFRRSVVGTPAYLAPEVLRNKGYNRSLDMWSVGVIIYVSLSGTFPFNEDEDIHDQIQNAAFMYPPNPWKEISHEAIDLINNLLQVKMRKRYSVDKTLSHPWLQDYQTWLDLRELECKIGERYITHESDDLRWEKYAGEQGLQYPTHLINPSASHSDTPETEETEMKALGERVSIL
Mdm2 ligase inh: inhibitors of human Mdm2 E3 ubiquitin ligase | signal enhancement, % at 5 µM | Q00987 | AID 1230 | cell-based MDM2 ubiquitination luciferase reporter, 2 h; 0 = plate control, 100 = twice control, blank-subtracted | 0.11% of 210,000 active;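 active = signal enhancement of 30% or more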;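 also: luminescence tracks abundance of the self-degrading MDM2-luciferase fusion protein; higher signal means inhibition of MDM2 E3 ligase activity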
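Test system: stable mammalian line carrying autodegrading MDM2–luciferase fusion reporter; quantity: 2000 cells in each well; times: 4 h cell settling then 2 h compound exposure, 37 °C; detection: luminescence with SteadyLite reagent, 15 min at room temperature; evaluation: percent signal gain over controls, blank-subtracted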
Arbovirus anti: arbovirus infection inhibition; arbovirus infection cell-based antiviral screen; inhibition, % at 10 µM; 0.37% of 200,000 active; AID 1251; in the data active = inhibition above about 30%
Numbers stand for hits; n = inactive; x = not tested or not shown. Shown are actives, neighbours in structure and some others; about 3.7% of the full set was active somewhere.

SMILES | m-calpain inh | ROMK mod | KCC2 mod | PKD1 kinase inh | Mdm2 ligase inh | Arbovirus anti
Cc1nnc2ccc(-c3cccc(NC(=O)c4ccc(Br)o4)c3)nn12 | n | n | n | n | n | n
CCOc1ccc(S(=O)(=O)Nc2ccccc2C(=O)NCc2ccco2)cc1 | n | x | n | n | n | n
CC(OC(=O)c1ccco1)C(=O)Nc1ccc(Cl)cn1 (stereo unspecified) | n | n | n | n | n | n
Cc1ccc2c(c1)COc1c3ccc(C(=O)N4CCOCC4)cc3nn1-2 | n | x | n | x | n | x
CCN(CC)S(=O)(=O)c1ccc(Cl)c(C(=O)Nc2ccc(Cl)cc2[N+](=O)[O-])c1 | n | x | n | n | n | n
C/C(=N\NC(=S)NCCc1ccccc1)c1cccs1 | n | n | 8.6 | n | n | n
COc1cc(/C=C(\C#N)c2nc3ccccc3n2C)cc(OC)c1O | n | -4.1 | -6.9 | n | n | n
O=C1CN(O)C=C2N=c3ccccc3=C2N1c1ccc([N+](=O)[O-])cc1 | 58.3 | n | n | n | n | n
O=C(NCCO)/C(=C\c1ccco1)NC(=O)c1cccs1 | n | n | n | n | n | n
CCOCCCNC(=O)C1CCC(CNS(=O)(=O)c2ccc(Cl)cc2)CC1 (stereo unspecified) | 54 | n | x | n | n | n
Cc1nc(Cl)nc(N(C)c2ccccc2)c1[N+](=O)[O-] | n | x | n | x | n | x
CSc1nc(SCC(=O)O)c2sc3nc(-c4ccccc4)c4c(c3c2n1)CCC4 | 90 | n | 6.1 | x | n | x
CCOC(=O)C1=C(CNC(C)(C)CC(C)(C)C)NC(=O)NC1c1cccc([N+](=O)[O-])c1 (stereo unspecified) | 61 | n | n | n | n | n
O=C(NCc1nnc(SCc2ccc(C(F)(F)F)cc2)n1-c1ccccc1)C12CC3CC(CC(C3)C1)C2 | n | n | n | n | n | n
CCC(=O)N1c2ccc(S(=O)(=O)CCC(=O)Nc3nccs3)cc2CC1C (stereo unspecified) | n | 5.6 | x | n | n | n
CC(Sc1nc(-c2ccccc2)cs1)C(=O)Nc1ccc(Cl)cn1 (stereo unspecified) | n | x | n | n | n | n
CCOC(=O)C1CCN(C(=O)C(C)Oc2ccc(Br)cc2)CC1 (stereo unspecified) | n | n | n | n | n | n
COCCN=c1scc(C)n1/N=C/C1CC2C=CC1C2 (stereo unspecified) | n | n | n | n | n | n
Nc1nonc1NN=C1CCCCC1 | n | x | n | x | n | x
Nc1nc(-c2ccccc2)cn1N | n | x | n | n | n | n
Cc1ccc(C(=O)N/N=C(/CC(=O)c2cccs2)C(F)(F)F)cc1 | n | x | 64 | n | n | n
COCCCNC(=S)N1CCN(c2ccccc2)CC1 | n | n | n | n | n | n
CCc1cccc(C)c1NC(=O)CSc1nnc(-c2cc3cc(Br)ccc3o2)n1CC | 55.4 | n | n | n | n | n
O=C(NCc1cccnc1)c1ccc(CS(=O)(=O)c2ccc(Cl)cc2)o1 | n | x | -5.3 | n | n | n
O=C(NC(=S)NC1CCCCCC1)c1cncc(Br)c1 | n | n | 48.3 | n | n | n
SMILES | m-calpain inh | ROMK mod | KCC2 mod | PKD1 kinase inh | Mdm2 ligase inh | Arbovirus anti
COc1cc(-c2ccc(Nc3ccccc3C(=O)O)c(OC)c2)ccc1Nc1ccccc1C(=O)O | 55 | n | n | x | n | x
N#Cc1nc(Cc2cccc3ccccc23)oc1N1CCCCC1 | n | n | -6.1 | n | n | n
COc1ccc(S(=O)(=O)N2CCCCC2)cc1NC(=O)CN(C)C1CCCCC1 | 53 | n | n | n | n | n
CCOc1cccc(C(=O)NC(=S)Nc2ccccc2)c1 | n | n | 19 | n | n | n
O=C(NC(=S)Nc1ccc(N2CCCCC2)c(Cl)c1)c1ccc2c(c1)OCCO2 | n | n | n | n | n | n
Cc1ccc(C(=O)N/C(=C\c2cccs2)C(=O)NCCCn2ccnc2)cc1C | n | x | n | n | n | n
O=C(Cn1cnc2c(nnn2Cc2ccccc2F)c1=O)N1CCN(c2ccccc2)CC1 | n | n | x | n | x | n
CC1CC(=O)c2c(cc3c(-c4c(O)cc(O)c5c(O)c6c(cc45)OC(C)CC6=O)c(O)cc(O)c3c2O)O1 (stereo unspecified) | n | x | -6.1 | n | n | n
CCn1c(O)c(N=NC(=O)CNc2cccc(C)c2)c2ccccc21 | n | x | 5.56 | n | n | n
CCOc1cc(N2CCOCC2)c(OCC)cc1NC(C)C(=O)N1CCC(C)CC1 (stereo unspecified) | n | x | n | n | n | n
CCc1c(C)c(C#N)c2nc3ccccc3n2c1NCc1ccco1 | n | n | -3.8 | n | n | n
CCOC(=O)c1nnc(-c2ccccc2)nc1N1CC(C)OC(C)C1 (stereo unspecified) | n | n | n | n | n | n
COc1ccc(N2CCN(S(=O)(=O)c3cnc[nH]3)CC2)cc1 | n | x | n | x | n | x
Cc1ccc(C)c(S(=O)(=O)N2CCN(C(C)C(=O)Nc3ccccc3-c3ccccc3)CC2)c1 (stereo unspecified) | n | n | n | n | n | 32
O=C(CSc1ncn[nH]1)Nc1nc(-c2ccccc2)cs1 | n | x | n | n | n | n
COCc1cnc(C)nc1N | n | n | n | n | n | n
NS(=O)(=O)c1ccc(NC(=S)NCc2ccc(Cl)cc2)cc1 | 56 | x | n | n | n | n
COc1cc2c(=O)n(CCCN3CCOCC3)c(=S)[nH]c2c(OC)c1OC | n | x | n | n | n | n
O=C(NNC(=S)Nc1ccc(Cl)c(Cl)c1)c1cccc([N+](=O)[O-])c1 | n | 3 | -5.4 | x | n | x
CCc1ccccc1NC(=O)c1cnc2scc(C)n2c1=O | n | x | n | n | n | n
COCc1[nH]nc2c1C(c1sccc1C)C(C#N)=C(N)O2 (stereo unspecified) | n | -3.5 | x | n | n | n
COc1ccc(S(=O)(=O)N(CCc2ccccc2)CC(=O)O)cc1C | n | n | n | n | n | n
CN(C)C(=O)C(=O)c1c(-c2ccccc2)cc2ccccn12 | 54 | x | x | n | n | n
O=c1[nH]n2c(=O)c3c([nH]c2c1N=Nc1cccc(Cl)c1)CCCC3 | n | n | n | n | n | 39.6
C=CCn1c(=S)[nH]c2sc3c(c2c1=O)CCC3 | n | 3.2 | 31 | n | x | n
SMILES | m-calpain inh | ROMK mod | KCC2 mod | PKD1 kinase inh | Mdm2 ligase inh | Arbovirus anti
Cn1c(/C(C#N)=C/c2ccncc2)nc2ccccc21 | n | -3.6 | n | n | n | n
O=C(NC(=S)Nc1ccc(CN2CCCCC2)cc1)c1cccc(OCc2ccccc2)c1 | n | n | n | n | x | n
O=C(Nc1ccc2[nH]c(=S)sc2c1)c1ccccc1 | n | n | 44.2 | n | n | n
O=c1c2ccccc2nc(SCc2cccc(F)c2)n1C1CCCC1 | n | x | n | n | n | n
COCCOC(=O)/C=C1/NC(=O)CS1 | n | n | n | n | n | n
C[C@H](NC(=O)c1nc[nH]c1C(=O)NCCCCCNC(=O)OC(C)(C)C)C(=O)OCc1ccccc1 | n | x | -4.4 | n | x | n
